Measured values reported in ChEMBL document CHEMBL4364291, “Benzylideneacetone Derivatives Inhibit Osteoclastogenesis and Activate Osteoblastogenesis Independently Based on Specific Structure-Activity Relationship” (J Med Chem, 2019).
The source made the active and inactive calls. The calls are words filed in the database; no cut-off is given here.

How the values were obtained:
MC3T3-E1 [1] = experiment: Induction of osteoblast differentiation in ascorbic acid/beta-glycerophosphate-induced mouse MC3T3-E1 cells assessed as increase in RUNX2 expression at 50 uM after 7 days by Western blot analysis relative to control; assay type: functional
Method in brief: (§1)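 MC3T3-E1 cells were induced with osteoblast differentiation factors, with or without 50 μM compound, for 21 d. Cells were harvested at 7, 14 and 21 d and RUNX2 was quantified by Western blot against untreated differentiated cells. The negative control lacked differentiation factors. Values are mean ± SD of three independent experiments.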

[2] = Cytotoxicity against human ASC cells after 24 hrs by MTT assay; assay type: cell-based; conditions: read-out: LD50
Method in brief: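 Human adipose-derived mesenchymal stem cells were grown in CB-ADMSC-GM medium at 37 °C under 5% CO2. Cell growth and survival were measured by MTT assay and reported as LD50.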

BMDM [3] = experiment: Inhibition of M-CSF/RANKL-induced osteoclast differentiation in C57BL/6 mouse bone marrow macrophages co-cultured with mouse MC3T3-E1 at 10 uM measured on day 14; assay type: functional, cell-based
MC3T3-E1 [4] = experiment: Induction of osteoblast differentiation in ascorbic acid/beta-glycerophosphate-induced mouse MC3T3-E1 cells co-cultured with C57BL/6 mouse bone marrow macrophages at 10 uM measured on day 6 by TRAP staining-based inverted microscopic analysis; assay type: functional, cell-based
MC3T3-E1 [5] = experiment: Induction of osteoblast differentiation in mouse ascorbic acid/beta-glycerophosphate-induced MC3T3-E1 cells assessed as increase in RUNX2 expression at 50 uM after 21 days by Western blot analysis relative to control; assay type: functional; method in brief: as §1
BMDM [6] = experiment: Inhibition of M-CSF/RANKL-induced osteoclast differentiation in C57BL/6 mouse bone marrow macrophages co-cultured with mouse MC3T3-E1 at 10 uM measured on day 7; assay type: functional, cell-based
MC3T3-E1 [7] = experiment: Induction of osteoblast differentiation in ascorbic acid/beta-glycerophosphate-induced mouse MC3T3-E1 cells assessed as increase in RUNX2 expression at 50 uM after 14 days by Western blot analysis relative to control; assay type: functional; method in brief: as §1
MC3T3-E1 [8] = experiment: Induction of osteoblast differentiation in mouse MC3T3-E1 cells co-cultured with C57BL/6 mouse bone marrow macrophages assessed as activation of ALP production at 10 uM measured on day 7 relative to control; assay type: functional
Method in brief: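 MC3T3-E1 cells were cocultured with C57BL/6 BMM in differentiation factors for both cell types, with 10 μM compound, and grown for 21 d. ALP production was measured at 7, 14 and 21 d after coculture induction, relative to untreated cells.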

MC3T3-E1 [9] = experiment: Induction of osteoblast differentiation in ascorbic acid/beta-glycerophosphate-induced mouse MC3T3-E1 cells co-cultured with C57BL/6 mouse bone marrow macrophages assessed as increase in osteocalcin expression at 10 uM measured on day 14 by Western blot analysis; assay type: functional, cell-based
Method in brief: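 MC3T3-E1 and C57BL/6 BMM cocultures were given osteoblast plus osteoclast differentiation factors, with or without 10 μM compound, for 21 d. The negative control had M-CSF only. Osteocalcin in culture medium was quantified by Western blot at 7, 14 and 21 d.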

[10] = Inhibition of M-CSF/RANKL-induced osteoclast differentiation in C57BL/6 mouse bone marrow macrophage assessed as reduction in multinucleated TRAP+ cells at 10 uM incubated for 6 days with fresh media replacement on day 3 and measured on day 6 by TRAP staining-based microscopic analysis relative to control; assay type: functional; conditions: C57BL/6, BMDM
Method in brief: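 BMM came from femur and tibia marrow of 5–8-week-old male C57BL/6 mice and were purified over lymphocyte separation medium. Cells, 1 × 10^5 per well, were grown in α-MEM/10% FBS with M-CSF (60 ng/mL) and RANKL (150 ng/mL) for 6 d, medium changed day 3. Compound range was 0.01−100 μM. TRAP+ multinucleated cells were counted on day 6.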

BMDM [11] = experiment: Inhibition of M-CSF/RANKL-induced osteoclast differentiation in C57BL/6 mouse bone marrow macrophages co-cultured with mouse MC3T3-E1 at 10 uM measured on day 21; assay type: functional, cell-based
[12] = Cytotoxicity against mouse NIH/3T3 cells after 24 hrs by MTT assay; assay type: cell-based, NIH3T3; conditions: read-out: LD50
Method in brief: (§2)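 Cells were maintained in DMEM at 37 °C under 5% CO2. Growth and survival were estimated by MTT assay, and the value is reported as LD50.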

[13] = Inhibition of M-CSF/RANKL-induced osteoclast differentiation in C57BL/6 mouse bone marrow macrophage assessed as reduction in bone resorption at 7.8 uM treated for 3 days starting from 6 days post M-CSF/RANKL-stimulation by europium-conjugated collagen based time-resolved fluorescence assay relative to control; assay type: functional, BMDM; design: scale not given: the % may be the effect or the level left
Method in brief: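 Mature multinucleated osteoclasts differentiated from C57BL/6 BMM were exposed to compound for 3 d in a bone resorption assay. Resorption was compared with untreated mature osteoclasts.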

BMDM [14] = experiment: Inhibition of RANKL-induced osteoclastogenesis in C57BL/6 mouse bone marrow macrophages assessed as effect on NFkappaB expression at 10 uM measured over 5 days by Western blot analysis; assay type: functional, cell-based
Method in brief: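 C57BL/6 BMM were grown with M-CSF plus RANKL over the course of osteoclastogenesis, treated at 0.5 or 10 μM. NF-κB and NFATc1 were followed by Western blot. The negative control was M-CSF only.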

B16-F10 = experiment: Antiproliferative activity against mouse B16F10 cells after 24 hrs by MTT assay; assay type: functional; conditions: B16-F10, 24 h, read-out: LD50 (the source's name); method in brief: as §2
BMDM [15] = experiment: Effect on NFkappaB expression in M-CSF induced C57BL/6 mouse bone marrow macrophages at 10 uM measured over 5 days by Western blot analysis; assay type: functional, cell-based
Method in brief: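 C57BL/6 BMM were proliferated with M-CSF alone without RANKL and treated at 0.5 or 10 μM. NF-κB expression was followed over time by Western blot.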

Mus musculus [16] = experiment: Antiosteoporotic activity in ddY mouse model of OVX-induced osteoporosis assessed as increase in cross-sectional thickness in femur bone at 1 mg/kg, po administered once daily via gavage for 4 weeks by microcomputed tomographic analysis; assay type: functional, organism-based
Method in brief: (§3)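 Female ddY mice were ovariectomized. Oral gavage began 1 week after surgery and ran once daily for 28 d. Vehicle was 300 μL PBS containing 0.5% (v/v) DMSO, also given to sham and OVX controls. Mice were then euthanized and femur and tibia fixed for CT imaging. Values are mean ± SD of four mice.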

Mus musculus [17] = experiment: Antiosteoporotic activity in ddY mouse model of OVX-induced osteoporosis assessed as increase in new bone volume in femur bone at 1 mg/kg, po administered once daily via gavage for 4 weeks by microcomputed tomographic analysis; assay type: functional, organism-based; method in brief: as §3
Mus musculus [18] = experiment: Antiosteoporotic activity in ddY mouse model of OVX-induced osteoporosis assessed as increase in trabecular number in femur bone at 1 mg/kg, po administered once daily via gavage for 4 weeks by microcomputed tomographic analysis; assay type: functional, organism-based; method in brief: as §3
[19] = Potency index, ratio of alendronate IC50 to test compound IC50 for inhibition of M-CSF/RANKL-induced osteoclast differentiation in C57BL/6 mouse bone marrow macrophages by measuring decrease in multinucleated TRAP+ cells incubated for 6 days with fresh media replacement on day 3 and measured on day 6 by TRAP staining-based microscopic analysis; assay type: functional, BMDM
Mus musculus [20] = experiment: Antiosteoporotic activity in ddY mouse model of OVX-induced osteoporosis assessed as increase in trabecular thickness in femur bone at 1 mg/kg, po administered once daily via gavage for 4 weeks by microcomputed tomographic analysis; assay type: functional, organism-based; method in brief: as §3
Mus musculus [21] = experiment: Antiosteoporotic activity in ddY mouse model of OVX-induced osteoporosis assessed as increase in ratio of bone volume/trabecular volume in femur bone at 1 mg/kg, po administered once daily via gavage for 4 weeks by microcomputed tomographic analysis; assay type: functional, organism-based; method in brief: as §3

CC(=O)/C=C/c1ccc(O)c(O)c1
fold change (FC) (MC3T3-E1 [1]): 1.7 | CC50 at 24 h [2]: 2.8 mM | inhibition (BMDM [3]): Active | Activity (MC3T3-E1 [4]): Active | fold change (FC) (MC3T3-E1 [5]): 3.2 | inhibition (BMDM [6]): Active | fold change (FC) (MC3T3-E1 [7]): 1.4 | Activity (MC3T3-E1 [8]): 100% | Activity (MC3T3-E1 [9]): Active | inhibition at 10 µM [10]: 100% | inhibition (BMDM [11]): Active | CC50 at 24 h [12]: > 5 mM | Activity [13]: <=59% | inhibition (BMDM [14]): inactive | CC50 (B16-F10): 0.065 mM | Activity (BMDM [15]): inactive

COc1ccc(/C=C/C(C)=O)cc1O
Activity (Mus musculus [16]): Active | Activity (Mus musculus [17]): Active | Activity (Mus musculus [18]): Active | Ratio IC50 [19]: 30 | Activity (Mus musculus [20]): Active | Activity (Mus musculus [21]): Active
